Tests used:
[1] = target: T1, Alpha-2B adrenergic receptor (Rattus norvegicus, UniProt P19328); assay: Displacement of rauwolscine from rat Alpha-2B adrenergic receptor expressed in CHO cells; assay type: cell-based
T1 sequence (P19328 whole entry): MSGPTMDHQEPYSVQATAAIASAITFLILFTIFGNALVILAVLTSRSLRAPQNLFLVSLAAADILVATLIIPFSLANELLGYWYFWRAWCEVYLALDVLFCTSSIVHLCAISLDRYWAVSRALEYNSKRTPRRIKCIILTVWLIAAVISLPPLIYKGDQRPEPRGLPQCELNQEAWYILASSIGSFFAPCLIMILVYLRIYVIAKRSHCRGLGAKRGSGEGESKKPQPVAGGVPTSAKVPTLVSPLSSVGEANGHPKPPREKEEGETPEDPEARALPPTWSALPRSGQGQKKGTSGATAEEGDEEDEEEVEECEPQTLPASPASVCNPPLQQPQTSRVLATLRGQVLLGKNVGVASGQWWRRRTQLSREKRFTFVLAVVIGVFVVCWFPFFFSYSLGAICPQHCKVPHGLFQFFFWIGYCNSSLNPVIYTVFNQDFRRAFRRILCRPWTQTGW
Method in brief: (§1)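 Membranes of CHO cells expressing human α2A (CHO-C10), human α2C (CHO-C4) or rat α2B (CHO-RNG) receptor; competition against radiolabeled rauwolscine; affinity constants by nonlinear least-squares curve fitting; at least three separate determinations.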

[2] = target: T2, Alpha-2C adrenergic receptor (Homo sapiens, UniProt P18825); assay: Displacement of rauwolscine from human Alpha-2C adrenergic receptor expressed in CHO cells; assay type: cell-based; method in brief: as §1
T2 sequence (P18825 whole entry): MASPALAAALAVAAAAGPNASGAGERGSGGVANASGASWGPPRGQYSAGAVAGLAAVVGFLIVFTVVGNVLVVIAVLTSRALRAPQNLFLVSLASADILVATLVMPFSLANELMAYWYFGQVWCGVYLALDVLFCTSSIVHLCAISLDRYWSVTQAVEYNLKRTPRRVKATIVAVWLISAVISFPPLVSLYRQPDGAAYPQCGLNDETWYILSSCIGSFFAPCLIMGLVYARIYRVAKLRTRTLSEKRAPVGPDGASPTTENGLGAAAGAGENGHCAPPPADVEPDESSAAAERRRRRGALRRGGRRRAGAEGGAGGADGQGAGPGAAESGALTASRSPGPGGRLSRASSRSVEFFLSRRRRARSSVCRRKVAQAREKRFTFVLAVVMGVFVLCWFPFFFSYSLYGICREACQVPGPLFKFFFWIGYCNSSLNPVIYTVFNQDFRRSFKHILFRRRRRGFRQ

[3] = target: T3, Alpha-2A adrenergic receptor (Homo sapiens, UniProt P08913); assay: Displacement of rauwolscine from human Alpha-2A adrenergic receptor expressed in CHO cells; assay type: cell-based; method in brief: as §1
T3 sequence (P08913 whole entry): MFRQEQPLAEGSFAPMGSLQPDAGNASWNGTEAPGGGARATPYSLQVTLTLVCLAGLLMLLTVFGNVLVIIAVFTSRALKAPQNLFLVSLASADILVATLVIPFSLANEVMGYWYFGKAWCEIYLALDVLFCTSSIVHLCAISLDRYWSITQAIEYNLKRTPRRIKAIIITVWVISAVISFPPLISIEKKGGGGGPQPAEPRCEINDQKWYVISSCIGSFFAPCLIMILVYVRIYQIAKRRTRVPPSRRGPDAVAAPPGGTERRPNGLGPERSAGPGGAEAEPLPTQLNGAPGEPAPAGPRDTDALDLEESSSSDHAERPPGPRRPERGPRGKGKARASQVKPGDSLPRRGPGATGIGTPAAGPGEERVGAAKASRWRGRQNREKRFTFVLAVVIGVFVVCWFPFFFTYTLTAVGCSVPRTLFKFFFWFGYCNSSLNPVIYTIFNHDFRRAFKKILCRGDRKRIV

[4] = target: T4, Adrenergic receptor alpha-1 (Homo sapiens, UniProt P35348+P25100+P35368); assay: Displacement of prazosin from Alpha-1 adrenergic receptors of human cerebral cortex homogenate; assay type: tissue-based
T4 sequence (P35348 whole entry): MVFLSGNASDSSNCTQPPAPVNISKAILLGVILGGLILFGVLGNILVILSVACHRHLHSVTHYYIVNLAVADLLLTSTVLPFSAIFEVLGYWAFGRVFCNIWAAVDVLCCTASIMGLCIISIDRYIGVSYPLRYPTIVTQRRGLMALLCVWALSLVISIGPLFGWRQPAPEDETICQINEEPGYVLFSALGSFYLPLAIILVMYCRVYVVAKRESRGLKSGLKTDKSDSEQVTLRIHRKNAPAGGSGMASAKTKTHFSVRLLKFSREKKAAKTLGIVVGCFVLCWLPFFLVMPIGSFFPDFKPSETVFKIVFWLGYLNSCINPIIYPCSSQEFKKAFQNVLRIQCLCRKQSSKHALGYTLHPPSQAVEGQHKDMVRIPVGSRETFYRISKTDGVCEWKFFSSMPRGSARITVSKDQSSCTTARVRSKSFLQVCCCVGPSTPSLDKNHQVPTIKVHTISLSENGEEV
T4 sequence (P25100 whole entry): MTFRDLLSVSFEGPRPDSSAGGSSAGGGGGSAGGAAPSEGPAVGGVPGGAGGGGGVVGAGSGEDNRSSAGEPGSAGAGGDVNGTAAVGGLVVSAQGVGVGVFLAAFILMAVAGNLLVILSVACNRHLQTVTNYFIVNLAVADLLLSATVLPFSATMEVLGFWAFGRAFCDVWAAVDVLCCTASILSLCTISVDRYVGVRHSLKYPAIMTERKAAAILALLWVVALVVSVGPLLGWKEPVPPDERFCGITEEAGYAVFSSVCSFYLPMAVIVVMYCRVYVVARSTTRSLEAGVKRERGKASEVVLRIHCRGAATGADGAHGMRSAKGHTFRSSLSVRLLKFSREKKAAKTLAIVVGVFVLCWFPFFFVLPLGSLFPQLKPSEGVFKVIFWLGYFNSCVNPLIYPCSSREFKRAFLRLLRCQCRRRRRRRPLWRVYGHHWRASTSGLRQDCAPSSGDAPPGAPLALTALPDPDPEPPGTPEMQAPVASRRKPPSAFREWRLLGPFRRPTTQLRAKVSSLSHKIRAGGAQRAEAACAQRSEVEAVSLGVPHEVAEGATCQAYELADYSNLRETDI
T4 sequence (P35368 whole entry): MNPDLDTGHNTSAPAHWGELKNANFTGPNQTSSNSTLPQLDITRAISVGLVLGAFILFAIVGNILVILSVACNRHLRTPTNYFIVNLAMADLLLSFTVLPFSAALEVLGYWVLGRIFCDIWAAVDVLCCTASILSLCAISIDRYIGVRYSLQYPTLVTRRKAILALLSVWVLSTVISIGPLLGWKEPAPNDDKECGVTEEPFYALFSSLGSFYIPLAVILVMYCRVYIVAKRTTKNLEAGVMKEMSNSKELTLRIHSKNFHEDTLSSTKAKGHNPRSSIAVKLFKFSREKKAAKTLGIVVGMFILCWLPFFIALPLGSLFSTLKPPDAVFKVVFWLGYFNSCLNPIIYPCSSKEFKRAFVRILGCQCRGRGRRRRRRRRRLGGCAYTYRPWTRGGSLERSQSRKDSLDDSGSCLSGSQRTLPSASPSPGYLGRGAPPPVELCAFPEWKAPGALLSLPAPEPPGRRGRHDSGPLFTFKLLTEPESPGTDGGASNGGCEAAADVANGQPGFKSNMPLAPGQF
Method in brief: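 Membranes from human cerebral cortex, giving a mixed α1 subtype population; affinity from competition against radiolabeled prazosin; nonlinear least-squares curve fitting; at least three separate determinations.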

[5] = target: T3, Alpha-2A adrenergic receptor; assay: Effective concentration at Alpha-2A adrenergic receptor from CHO-C10 cells; assay type: functional, cell-based
Method in brief: (§2)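 Functional agonist response measured by Cytosensor microphysiometry in CHO cells expressing α2A (CHO-C10) or rat α2B (CHO-RNG) adrenoceptor.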

[6] = target: T5, Alpha-2B adrenergic receptor (Rattus norvegicus) (UniProt P19328); assay: Intrinsic activity relative to Norepinephrine at Alpha-2B adrenergic receptor from CHO-RNG cells; assay type: cell-based; method in brief: as §2
T5 sequence (whole entry): T1 sequence (P19328 whole entry)

[7] = target: T2, Alpha-2C adrenergic receptor; assay: Effective concentration at Alpha-2C adrenergic receptor from CHO-C4 cells; assay type: functional, cell-based
Method in brief: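 Functional agonist assay in CHO cells expressing the human α2C-adrenoceptor (CHO-C4). Responses were read on a Cytosensor microphysiometer.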

[8] = target: T1, Alpha-2B adrenergic receptor; assay: Effective Concentration at Alpha-2B adrenergic receptor from CHO-RNG cells; assay type: functional, cell-based; method in brief: as §2
[9] = target: T6, Alpha-2C adrenergic receptor (Homo sapiens) (UniProt P18825); conditions: CHO-C4
T6 sequence (whole entry): T2 sequence (P18825 whole entry)

[10] = target: T7, Alpha-2A adrenergic receptor (Homo sapiens) (UniProt P08913); assay: Intrinsic activity relative to Norepinephrine at Alpha-2A adrenergic receptor from CHO-C10 cells; assay type: cell-based; method in brief: as §2
T7 sequence (whole entry): T3 sequence (P08913 whole entry)

Question: `c1c[nH]c(Nc2ccc3nccnc3c2)n1` was tested. Which Ki [1] did it give?
Answer: The Ki was 9300 nM.

Question: What about the Ki [2] of the same compound?
Answer: Its Ki is 8800 nM.

Question: And the Ki [3]?
Answer: Its Ki is 3100 nM.

Question: What about the Ki [4] of the same compound?
Answer: The Ki was > 100000 nM.

Question: Which Ki [1] does the source give for `Brc1c(Nc2ncc[nH]2)ccc2nccnc12` here?
Answer: The Ki was > 10000 nM.

Question: And the Ki [2]?
Answer: Its Ki is > 10000 nM.

Question: What about the Ki [4] of the same compound?
Answer: Its Ki is > 100000 nM.

Question: For `COc1c(C(C)(C)C)cc(C)c(Nc2ncc[nH]2)c1C`, which EC50 [5] is on record?
Answer: Its EC50 is > 5000 nM.

Question: And the IA [6]?
Answer: The IA was 0.65.

Question: And the EC50 [7]?
Answer: The EC50 was > 5000 nM.

Question: What about the EC50 [8] of the same compound?
Answer: Its EC50 is 1100 nM.

Question: What about the Ki [4] of the same compound?
Answer: Its Ki is 4200 nM.

Question: What does the source list for `Cc1c(Nc2ncc[nH]2)ccc2c1NCCO2`?
Answer: Ki [1]: 421 nM; EC50 [5]: 124 nM; IA [9]: 0.64; IA [6]: 0.88; EC50 [7]: 110 nM; Ki [3]: 6 nM; IA [10]: 0.49; EC50 [8]: 470 nM; Ki [4]: 16000 nM

Question: Which results are given for `Brc1ccccc1Nc1ncc[nH]1`?
Answer: Ki [1]: 1500 nM; Ki [3]: 210 nM; Ki [4]: 11000 nM

Question: What does the source list for `Cc1c(Nc2ncc[nH]2)ccc2c1OCCO2`?
Answer: EC50 [5]: 8.7 nM; IA [9]: 0.5; IA [6]: 1; EC50 [7]: 6.6 nM; IA [10]: 0.89; EC50 [8]: 41 nM; Ki [4]: 2100 nM

Question: For `Clc1cccc(Cl)c1Nc1ncc[nH]1`, which Ki [2] is on record?
Answer: The Ki was 1100 nM.

Question: And the Ki [4]?
Answer: Its Ki is 6000 nM.

Question: `COc1cc(C)c(Nc2ncc[nH]2)cc1C(C)(C)C` was tested. Which Ki [1] did it give?
Answer: The Ki was 380 nM.

Question: And the Ki [2]?
Answer: The Ki was 290 nM.

Question: What about the Ki [3] of the same compound?
Answer: The Ki was 39 nM.

Question: And the Ki [4]?
Answer: Its Ki is 16000 nM.

Question: With `Cc1c(Nc2ncc[nH]2)ccc2nccnc12` as the compound, how does the Ki [1] read?
Answer: Its Ki is 1200 nM.

Question: What about the Ki [2] of the same compound?
Answer: The Ki was 340 nM.

Question: What about the Ki [4] of the same compound?
Answer: The Ki was > 28000 nM.

Question: Which Ki [1] does the source give for `COc1ccc(Nc2ncc[nH]2)c(C)c1OC` here?
Answer: Its Ki is 2500 nM.

Question: What about the Ki [2] of the same compound?
Answer: Its Ki is 1500 nM.

Question: What about the Ki [3] of the same compound?
Answer: The Ki was 130 nM.

Question: What about the Ki [4] of the same compound?
Answer: The Ki was 6600 nM.

Question: Which results are given for `c1c[nH]c(Nc2ccc3[nH]cnc3c2)n1`?
Answer: Ki [1]: 640 nM; Ki [2]: 400 nM; Ki [3]: 76 nM; Ki [4]: 24000 nM

Question: With `COc1ccc(Nc2ncc[nH]2)c(C)c1` as the compound, how does the Ki [4] read?
Answer: Its Ki is 8400 nM.

Question: Which results are given for `Brc1c(NC2=NCCN2)ccc2nccnc12` [BRIMONIDINE]?
Answer: IA [9]: 0.82; IA [6]: 0.89; IA [10]: 0.91; Ki [4]: 1800 nM

From ChEMBL document CHEMBL1130342, “Synthesis and evaluation of 2-(arylamino)imidazoles as alpha 2-adrenergic agonists” (J Med Chem, 1997)
